Compound activity: PubChem, Johns Hopkins Ion Channel Center
An excerpt weighted towards active compounds, which were near 2.9% of everything screened.
TRPC6 act = mouse TRPC6 channel activators, primary screen, cell-based, HEK293, membrane potential dye; Short transient receptor potential channel 6 (Mus musculus), Q61143; HEK293-TRPC6 membrane potential dye fluorescence; active compounds read high; B-score at 10 µM; actives 0.13% (n = 310,000);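 active = B-score of the integrated fluorescence ratio above library mean plus 3 SD, and starting fluorescence ratio within library mean plus 5 SD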;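 note: higher score means more depolarization so channel activation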
TRPC4 potent = positive allosteric modulators of TRPC4, primary screen, cell-based, mouse TRPC4beta, HEK293 mu-opioid, Fluo-4 calcium; B-score at 10 µM; Short transient receptor potential channel 4 (Mus musculus), Q9QUQ5; actives 0.42% (n = 310,000); AID 2227, 2009; DAMGO EC20, Fluo-4 Ca2+ flux; active compounds read high;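 active = B-score of calcium response area above 5 SD of library B-scores, with initial fluorescence ratio within 5 SD of library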;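 note: B-score of integrated fluorescence ratio over time as area under calcium response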
TRPC4 block = inhibitors of mouse TRPC4 channel, primary screen, Fluo4 calcium, HEK293 TRPC4beta/mu-opioid cells | Short transient receptor potential channel 4 (Mus musculus), Q9QUQ5 | DAMGO-evoked Fluo4 calcium flux; active compounds read low | B-score at 10 µM | actives 0.39% (n = 300,000) | AID 2247, 2010;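 active = B-score over 3 SD under the library average, no early fluorescence shift, positive overall ratio signal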
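Material: HEK293 cells with stable TRPC4beta plus mu-opioid receptor expression / Probe or stimulus: DAMGO in two steps, submaximal then maximal / Compound: single concentration per test compound / Technique: kinetic Fluo4 fluorescence imaging of calcium influx / Read-out: per-well B score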
TRPC4 act = activators of mouse TRPC4 channel, primary screen, Fluo4 calcium, HEK293 TRPC4beta/mu-opioid cells. Short transient receptor potential channel 4 (Mus musculus), Q9QUQ5. AID 2237, 2010. Fluo4 calcium fluorescence; active compounds read high. actives 0.49% (n = 310,000). B-score at 10 µM;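 active = B-score above 5 SD of library B-scores, and initial fluorescence ratio not above library mean plus 5 SD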;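 note: positive B-score marks a calcium rise read as TRPC4 activation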
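Assay system: HEK293 stable line with TRPC4beta plus mu-opioid receptor. Times: dye 45 min RT, read 110 s. Measured by: kinetic Fluo4 calcium fluorescence. Measure: B score of integrated ratio. Controls: assay buffer as low control, maximal DAMGO as high control.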
Kir21 inh = inhibitors of mouse Kir2.1 inward-rectifier potassium channel; HEK293-Kir2.1, FluxOR thallium flux fluorescence; active compounds read low; Inward rectifier potassium channel 2 (Mus musculus), P35561; B-score at 10 µM; actives 0.85% (n = 310,000);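 active = fluorescence ratio B-score at or below minus 3 SD of library scores, with starting-brightness B-score within 2 SD, cut at about -4.2 in these data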;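 note: channel flux triggered by added potassium and thallium sulfate stimulus; B-score of peak minus minimum fluorescence over baseline after thallium stimulus; more negative B-score means stronger Kir2.1 block with less thallium influx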
Target sequence (P35561 whole entry, looked up): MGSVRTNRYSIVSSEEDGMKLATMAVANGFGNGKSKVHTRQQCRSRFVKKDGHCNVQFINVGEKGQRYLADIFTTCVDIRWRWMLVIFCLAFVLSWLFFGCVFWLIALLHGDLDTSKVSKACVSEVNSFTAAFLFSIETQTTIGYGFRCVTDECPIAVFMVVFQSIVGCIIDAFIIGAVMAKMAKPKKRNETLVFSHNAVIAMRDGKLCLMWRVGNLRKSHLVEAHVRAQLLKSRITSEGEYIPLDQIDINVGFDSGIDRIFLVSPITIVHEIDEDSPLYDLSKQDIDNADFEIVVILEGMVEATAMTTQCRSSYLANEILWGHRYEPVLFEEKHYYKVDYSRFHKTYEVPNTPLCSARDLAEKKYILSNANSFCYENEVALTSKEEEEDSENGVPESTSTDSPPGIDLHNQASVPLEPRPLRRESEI
TRPC6 inhibitor = mouse TRPC6 channel inhibitors, primary screen, cell-based, HEK293, membrane potential dye. actives 1.1% (n = 310,000). AID 2553, 2010. Short transient receptor potential channel 6 (Mus musculus), Q61143. ACh-evoked depolarization; active compounds read low. B-score at 10 µM;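 active = B-score under library mean minus 3 SD, initial fluorescence not abnormally high, positive integrated signal ratio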;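 note: B-score derived from integrated fluorescence ratio over the kinetic read; more negative B-score means stronger inhibition of depolarization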
TRPC4 spec 2 = mouse TRPC4 off-target activity of TRPC6 inhibitors, second screen; inhibition, % at 10 µM; shares compounds with TRPC6 inhibitor; actives 42% (n = 920); AID 2776; HEK293 TRPC4/MOR, membrane potential dye fluorescence; channel activated by saturating DAMGO dose;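 active = compounds whose fluorescence signal differed from control wells by over 3 SD, either direction, in both duplicate plates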
TRPC4 spec = mouse TRPC4 modulation by TRPC6 hits, confirmation, selectivity assay for TRPC6 inhibitor project, cell-based, HEK293 TRPC4/mu-opioid, membrane potential dye. shares compounds with TRPC6 inhibitor. membrane potential fluorescence. activity change, negative = inhibition, % at 10 µM. actives 61% (n = 920). AID 2777, 2010;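 active = rise or fall in signal beyond 3 SD of buffer-only wells in both replicate plates, either sign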;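 note: integrated kinetic ratio of fluorescence range over baseline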
HEK293 MPD ctr 2-1 = nonspecific membrane potential effects, parental HEK293, confirmation, counter-screen for TRPC6 inhibitor project, cell-based, second counter screen | signal change vs control, % at 10 µM | shares compounds with TRPC6 inhibitor | actives 31% (n = 920) | parental HEK293 membrane potential dye fluorescence; maximal acetylcholine challenge after compound addition;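 active = membrane potential signal moving either way by over 3 SD of the maximum-effect control, in both duplicate plates, meaning non-specific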
HEK293 MPD ctr-1 = membrane potential modulation in parental HEK293, confirmation, counter-screen for TRPC6 inhibitor project, cell-based | actives 60% (n = 920) | shares compounds with TRPC6 inhibitor | parental HEK293 membrane potential dye fluorescence | membrane potential signal change, % at 10 µM;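 active = membrane potential signal shifting up or down by more than 3 SD of buffer-only wells, on both duplicate plates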
HEK293 MPD ctr-2 = parental HEK293 membrane potential modulation, confirmation, counter-screen for TRPC6 modulator project, cell-based; shares compounds with TRPC6 inhibitor; membrane potential dye fluorescence; membrane potential signal change, % at 10 µM; actives 51% (n = 2,400); AID 488924, 2010;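 active = membrane potential signal moves up or down beyond 5 SD from buffer-only wells, on both duplicate plates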
HEK293 MPD ctr 2-2 = second counter-screen for TRPC6 modulators: effect in parental HEK293 cells. shares compounds with TRPC6 inhibitor. membrane potential dye fluorescence; after compound, maximal acetylcholine stimulation. inhibition, % at 10 µM. actives 14% (n = 2,400). AID 488926;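 active = membrane potential signal drops by more than 5 SD from the mean control signal, in both duplicate plates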;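 note: plate controls were acetylcholine ECmax control wells for no effect and buffer only wells for full effect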
TRPC4 ctr mod = TRPC4 modulation by TRPC6 hit compounds, confirmation, selectivity assay for TRPC6 modulator project, cell-based, HEK293 TRPC4/mu-opioid, membrane potential dye, mouse; shares compounds with TRPC6 inhibitor; membrane potential fluorescence; percent change from control (negative = decrease, positive = increase), % at 10 µM; actives 69% (n = 2,400); AID 488927, 2010;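 active = membrane potential signal moved up or down beyond 5 SD of buffer control wells, in both duplicate plates, actives on both sides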;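 note: plate controls were assay buffer wells for no effect and DAMGO maximal-effect wells for full effect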
TRPC4 ctr inh 2 = second check of whether TRPC6 modulators also affect mouse TRPC4; actives 55% (n = 2,400); inhibition, % at 10 µM; shares compounds with TRPC6 inhibitor; HEK293 TRPC4/mu-opioid, membrane potential dye fluorescence; stimulated with maximal-effect DAMGO;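 active = drop in membrane potential signal beyond 5 SD of the control wells in both duplicate plates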;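 note: TRPC4 counter screen for TRPC6 hits run under conditions tuned for TRPC6 not TRPC4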
TRPC6 inh conf = mouse TRPC6 channel inhibitors, confirmation, HEK293 cells, membrane potential dye, duplicate. shares compounds with TRPC6 inhibitor. ACh-evoked depolarization. inhibition, % at 10 µM. actives 43% (n = 3,300). AID 488960, 2010;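 active = fluorescence ratio falls more than 5 SD below the full-stimulation control mean, in both duplicate runs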;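 note: integrated fluorescence ratio of peak minus minimum over baseline after agonist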
TRPC6 act conf = mouse TRPC6 channel activators, confirmation, HEK293 cells, membrane potential dye, duplicate; shares compounds with TRPC6 inhibitor; HEK293-TRPC6 membrane potential dye fluorescence, FDSS; activation, % at 10 µM; actives 11% (n = 2,800); AID 488961, 2010;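 active = ratio signal rise beyond 5 SD above unstimulated control wells' mean, seen in both duplicate runs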;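 note: plate controls were buffer EC0 wells for no effect and acetylcholine ECmax response for full effect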
The depositor's hits bear a star.

For COc1ccc(C(=O)OC2CCN(c3ncc(C(F)(F)F)cc3Cl)CC2)cc1 the results were TRPC6 act inactive, TRPC4 potent inactive, TRPC4 block inactive, TRPC4 act inactive, Kir21 inh -0.02 and TRPC6 inhibitor inactive.
Cc1cnc(C(=O)N2CCCC(C(=O)c3ccc(Cl)cc3C)C2)cn1 (stereo not drawn) was read as TRPC6 act inactive, TRPC4 potent inactive, TRPC4 block inactive, TRPC4 act inactive, Kir21 inh 0.5, TRPC6 inhibitor -5.35*, HEK293 MPD ctr-2 inactive, HEK293 MPD ctr 2-2 inactive, TRPC4 ctr mod 14.5%*, TRPC4 ctr inh 2 inactive and TRPC6 inh conf 45.5%*.
For COc1ccc(CCN=C(N)NS(=O)(=O)c2cc(F)ccc2F)cc1 the results were TRPC6 act inactive, TRPC4 potent inactive, TRPC4 block inactive, TRPC4 act inactive, Kir21 inh -1.74 and TRPC6 inhibitor inactive.
COc1ccccc1-c1cc(C(=O)N/N=C\c2cn(C)nc2C)c2ccccc2n1 was read as TRPC6 act inactive, TRPC4 potent inactive, TRPC4 block inactive, TRPC4 act inactive, Kir21 inh 0.01, TRPC6 inhibitor -5.91*, HEK293 MPD ctr-2 inactive, HEK293 MPD ctr 2-2 inactive, TRPC4 ctr mod inactive, TRPC4 ctr inh 2 inactive and TRPC6 inh conf 44.0%*.
For CC(C)n1c2ccccc2c2nnc(SCC(=O)Nc3ccccc3C(=O)O)nc21 the results were TRPC6 act inactive, TRPC4 potent inactive, TRPC4 block inactive, TRPC4 act inactive, Kir21 inh 1.34 and TRPC6 inhibitor inactive.
Screening Cc1cnc(CN(C)C(=O)CC2C(=O)NCCN2CCCc2ccccc2)[nH]1 (stereo not drawn) returned TRPC6 act inactive, TRPC4 potent inactive, TRPC4 block inactive, TRPC4 act inactive, Kir21 inh 0.03 and TRPC6 inhibitor inactive.
COCCNc1c(-c2cc3ccc(C)c(C)c3[nH]c2=O)nc2ccccn12 was read as TRPC6 act inactive, TRPC4 potent inactive, TRPC4 block inactive, TRPC4 act inactive, Kir21 inh -1.45, TRPC6 inhibitor -5.08*, HEK293 MPD ctr-2 inactive, HEK293 MPD ctr 2-2 inactive, TRPC4 ctr mod inactive, TRPC4 ctr inh 2 inactive, TRPC6 inh conf inactive and TRPC6 act conf inactive.
For COc1ccc(-n2cnnc2SCC(=O)Nc2cc(S(=O)(=O)N3CCCCC3)ccc2C)cc1 the results were TRPC6 act inactive, TRPC4 potent inactive, TRPC4 block inactive, TRPC4 act inactive, Kir21 inh 0.11, TRPC6 inhibitor -6.09*, HEK293 MPD ctr-2 inactive, HEK293 MPD ctr 2-2 inactive, TRPC4 ctr mod inactive, TRPC4 ctr inh 2 inactive, TRPC6 inh conf inactive and TRPC6 act conf inactive.
COC(=O)c1cn(Cc2cc(OC)ccc2OC)cc(F)c1=O was read as TRPC6 act inactive, TRPC4 potent inactive, TRPC4 block inactive, TRPC4 act inactive, Kir21 inh 0.99, TRPC6 inhibitor -5.31*, HEK293 MPD ctr-2 inactive, HEK293 MPD ctr 2-2 inactive, TRPC4 ctr mod inactive, TRPC4 ctr inh 2 inactive, TRPC6 inh conf inactive and TRPC6 act conf inactive.
Cc1ccn(-c2cc(O)c(-n3ccc(C)n3)cc2O)n1 was read as TRPC6 act inactive, TRPC4 potent inactive, TRPC4 block inactive, TRPC4 act inactive, Kir21 inh -1.01 and TRPC6 inhibitor inactive.
Screening CC1(C(=O)OCC(=O)Nc2nc(-c3ccc(F)c(F)c3)cs2)CC1(Cl)Cl (stereo not drawn) returned TRPC6 act inactive, TRPC4 potent inactive, TRPC4 block inactive, TRPC4 act inactive, Kir21 inh 0.4 and TRPC6 inhibitor inactive.
